Source: ChEMBL document CHEMBL2057112, “Enamino-oxindole HIV protease inhibitors” (Bioorg Med Chem Lett, 2012)
pIC50, pKi: −log10 of the molar value.

Assays:
[1] = Inhibition of wild type Human immunodeficiency virus protease expressed in Escherichia coli using ArgGlu(EDANS)SerGlnAsnTyrProIleValGlnLys(DABCYL)Arg as substrate preincubated with compound for 0.5 to 1 min measured by fluorometric analysis at pH 6.5
[2] = Inhibition of Human immunodeficiency virus protease M8 mutant expressed in Escherichia coli using ArgGlu(EDANS)SerGlnAsnTyrProIleValGlnLys(DABCYL)Arg as substrate preincubated with compound for 0.5 to 1 min measured by fluorometric analysis at pH 6.5
[3] = Inhibition of Human immunodeficiency virus protease M9 mutant expressed in Escherichia coli using ArgGlu(EDANS)SerGlnAsnTyrProIleValGlnLys(DABCYL)Arg as substrate preincubated with compound for 0.5 to 1 min measured by fluorometric analysis at pH 6.5
[4] = Inhibition of Human immunodeficiency virus protease M10 mutant expressed in Escherichia coli using ArgGlu(EDANS)SerGlnAsnTyrProIleValGlnLys(DABCYL)Arg as substrate preincubated with compound for 0.5 to 1 min measured by fluorometric analysis at pH 6.5
[5] = test system: Human immunodeficiency virus 1; test: Antiviral activity against Human immunodeficiency virus 1 HXB2 expressing wild type protease infected in human MT4 cells after 5 days by MTT assay; type: functional, organism-based; conditions: Human immunodeficiency virus 1, HXB2, MT4, 120 h
[6] = test system: Human immunodeficiency virus 1; test: Antiviral activity against Human immunodeficiency virus 1 HXB2 expressing protease M8 mutant infected in human MT4 cells after 5 days by MTT assay; type: functional, organism-based; conditions: Human immunodeficiency virus 1, HXB2, MT4, 120 h
[7] = test system: Human immunodeficiency virus 1; test: Antiviral activity against Human immunodeficiency virus 1 HXB2 expressing protease M9 mutant infected in human MT4 cells after 5 days by MTT assay; type: functional, organism-based; conditions: Human immunodeficiency virus 1, HXB2, MT4, 120 h
[8] = test system: Human immunodeficiency virus 1; test: Antiviral activity against Human immunodeficiency virus 1 HXB2 expressing protease M10 mutant infected in human MT4 cells after 5 days by MTT assay; type: functional, organism-based; conditions: Human immunodeficiency virus 1, HXB2, MT4, 120 h
[9] = test system: Human immunodeficiency virus 1; test: Antiviral activity against Human immunodeficiency virus 1 HXB2 expressing protease M3 mutant infected in human MT4 cells after 5 days by MTT assay; type: functional, organism-based; conditions: Human immunodeficiency virus 1, HXB2, MT4, 120 h
Summary of the method: (§1)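 MT-4 cells (AIDS Research and Reference Reagent Program) exposed to 50% tissue culture infective doses (TCID₅₀) of virus with various concentrations of test compound for 5 days. MTT solution then added and absorbance measured. Mutant strains carry 10–17 resistance mutations with phenotypic resistance to marketed PIs; all include I84V except M7. IC₅₀ reported.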

[10] = test system: Human immunodeficiency virus 1; test: Antiviral activity against Human immunodeficiency virus 1 HXB2 expressing protease M4 mutant infected in human MT4 cells after 5 days by MTT assay; type: functional, organism-based; conditions: Human immunodeficiency virus 1, HXB2, MT4, 120 h; summary of the method: as §1
[11] = test system: Human immunodeficiency virus 1; test: Antiviral activity against Human immunodeficiency virus 1 HXB2 expressing protease M6 mutant infected in human MT4 cells after 5 days by MTT assay; type: functional, organism-based; conditions: Human immunodeficiency virus 1, HXB2, MT4, 120 h; summary of the method: as §1
[12] = test system: Human immunodeficiency virus 1; test: Antiviral activity against Human immunodeficiency virus 1 HXB2 expressing protease M5 mutant infected in human MT4 cells after 5 days by MTT assay; type: functional, organism-based; conditions: Human immunodeficiency virus 1, HXB2, MT4, 120 h; summary of the method: as §1

Row | SMILES | pKi [1] | pKi [2] | pKi [3] | pKi [4] | pIC50 [5] | pIC50 [6] | pIC50 [7] | pIC50 [8] | pIC50 [9] | pIC50 [10] | pIC50 [11] | pIC50 [12]
1 | CC(C)CN(C[C@@H](O)[C@H](Cc1ccccc1)NC(=O)O[C@H]1CO[C@H]2OCC[C@H]21)S(=O)(=O)c1ccc2c(c1)C(=CNCc1ccc3ccccc3n1)C(=O)N2 (mixture of isomers) | 10.00 | > 10.00 | > 9.52 | > 9.00 | 7.46 | 7.47 | 7.64 | 7.57 | 7.68 | 7.40 | 7.60 | –
2 | CC(C)CN(C[C@@H](O)[C@H](Cc1ccccc1)NC(=O)O[C@H]1CO[C@H]2OCC[C@H]21)S(=O)(=O)c1ccc2c(c1)C(=CNc1ccccc1)C(=O)N2 | > 10.00 | 9.34 | 8.92 | 7.89 | 7.89 | 6.96 | 7.00 | < 6.40 | – | – | – | –
3 | CC(C)CN(C[C@@H](O)[C@H](Cc1ccccc1)NC(=O)O[C@H]1CO[C@H]2OCC[C@H]21)S(=O)(=O)c1ccc2c(c1)CC(=O)N2 | > 10.00 | 9.28 | 9.02 | 7.85 | 7.09 | 6.82 | 6.96 | 6.03 | – | – | – | –
4 | CCCNC=C1C(=O)Nc2ccc(S(=O)(=O)N(CC(C)C)C[C@@H](O)[C@H](Cc3ccccc3)NC(=O)O[C@H]3CO[C@H]4OCC[C@H]43)cc21 (mixture of isomers) | 9.92 | > 10.00 | > 9.52 | > 9.00 | 7.52 | – | 7.40 | 6.92 | 7.40 | – | – | –
5 | CNC=C1C(=O)Nc2ccc(S(=O)(=O)N(CC(C)C)C[C@@H](O)[C@H](Cc3ccccc3)NC(=O)O[C@H]3CO[C@H]4OCC[C@H]43)cc21 (mixture of isomers) | > 10.00 | 9.96 | > 9.52 | > 9.00 | 7.22 | – | 7.30 | 7.03 | 7.29 | – | – | –
6 | CC(C)CN(C[C@@H](O)[C@H](Cc1ccccc1)NC(=O)O[C@H]1CO[C@H]2OCC[C@H]21)S(=O)(=O)c1ccc2c(c1)C(=CNCCN(C)C)C(=O)N2 (mixture of isomers) | > 10.00 | 9.24 | > 9.52 | 8.77 | < 6.40 | – | – | – | – | – | – | –
7 | CC(C)CN(C[C@@H](O)[C@H](Cc1ccccc1)NC(=O)O[C@H]1CO[C@H]2OCC[C@H]21)S(=O)(=O)c1ccc2c(c1)C(=CNC(C)C)C(=O)N2 (mixture of isomers) | > 10.00 | 9.96 | > 9.52 | > 9.00 | 7.82 | 7.52 | 7.72 | 7.22 | – | – | – | –
8 | CC(C)CN(C[C@@H](O)[C@H](Cc1ccccc1)NC(=O)O[C@H]1CO[C@H]2OCC[C@H]21)S(=O)(=O)c1ccc2c(c1)C(=CNCc1ccncc1)C(=O)N2 (mixture of isomers) | > 10.00 | – | > 9.52 | > 9.00 | 6.52 | 6.57 | 6.66 | 6.96 | – | – | – | –
9 | CC(C)CN(C[C@@H](O)[C@H](Cc1ccccc1)NC(=O)O[C@H]1CO[C@H]2OCC[C@H]21)S(=O)(=O)c1ccc2c(c1)C(=CNCC1CCCCC1)C(=O)N2 (mixture of isomers) | > 10.00 | 9.80 | > 9.52 | > 9.00 | 8.01 | 7.57 | 8.05 | 7.40 | 7.68 | 7.52 | 7.60 | 7.74
10 | CC(C)CN(C[C@@H](O)[C@H](Cc1ccccc1)NC(=O)O[C@H]1CO[C@H]2OCC[C@H]21)S(=O)(=O)c1ccc2c(c1)C(=CNCCNc1ccccc1)C(=O)N2 (mixture of isomers) | > 10.00 | 9.41 | > 9.52 | 8.52 | < 7.10 | 6.80 | 7.10 | 6.92 | – | – | – | –
11 | COCCNC=C1C(=O)Nc2ccc(S(=O)(=O)N(CC(C)C)C[C@@H](O)[C@H](Cc3ccccc3)NC(=O)O[C@H]3CO[C@H]4OCC[C@H]43)cc21 (mixture of isomers) | 9.96 | > 10.00 | > 9.52 | 8.92 | 7.15 | – | 7.38 | 7.32 | – | – | – | –
12 | CC(C)CN(C[C@@H](O)[C@H](Cc1ccccc1)NC(=O)O[C@H]1CO[C@H]2OCC[C@H]21)S(=O)(=O)c1ccc2c(c1)C(=CN)C(=O)N2 (mixture of isomers) | > 10.00 | – | > 9.52 | 8.52 | 6.52 | 6.70 | 6.70 | 6.74 | – | – | – | –
13 | CC(C)CN(C[C@@H](O)[C@H](Cc1ccccc1)NC(=O)O[C@H]1CO[C@H]2OCC[C@H]21)S(=O)(=O)c1ccc2c(c1)C(=CNCCO)C(=O)N2 (mixture of isomers) | > 10.00 | 9.96 | > 9.52 | > 9.00 | < 6.40 | – | 6.10 | 6.40 | – | – | – | –
14 | CCNC=C1C(=O)Nc2ccc(S(=O)(=O)N(CC(C)C)C[C@@H](O)[C@H](Cc3ccccc3)NC(=O)O[C@H]3CO[C@H]4OCC[C@H]43)cc21 (mixture of isomers) | > 10.00 | – | > 9.52 | > 9.00 | 7.55 | 7.46 | 7.57 | 7.10 | – | – | – | –
15 | Cc1nc(CNC=C2C(=O)Nc3ccc(S(=O)(=O)N(CC(C)C)C[C@@H](O)[C@H](Cc4ccccc4)NC(=O)O[C@H]4CO[C@H]5OCC[C@H]54)cc32)cs1 (mixture of isomers) | > 10.00 | – | > 9.52 | > 9.00 | 7.35 | 7.40 | 7.52 | 7.54 | – | – | – | –
16 | CCN(C=C1C(=O)Nc2ccc(S(=O)(=O)N(CC(C)C)C[C@@H](O)[C@H](Cc3ccccc3)NC(=O)O[C@H]3CO[C@H]4OCC[C@H]43)cc21)CC (mixture of isomers) | > 10.00 | – | > 9.52 | > 9.00 | 7.42 | 7.40 | 7.68 | 7.39 | – | – | – | –
17 | CC(C)CN(C[C@@H](O)[C@H](Cc1ccccc1)NC(=O)O[C@H]1CO[C@H]2OCC[C@H]21)S(=O)(=O)c1ccc2c(c1)C(=CN(C)C)C(=O)N2 (mixture of isomers) | > 10.00 | – | > 9.52 | > 9.00 | 7.03 | 7.05 | 7.19 | 7.15 | – | – | – | –
18 | CC(C)CN(C[C@@H](O)[C@H](Cc1ccccc1)NC(=O)O[C@H]1CO[C@H]2OCC[C@H]21)S(=O)(=O)c1ccc2c(c1)C(=CNC1CC1)C(=O)N2 (mixture of isomers) | > 10.00 | 9.92 | > 9.52 | 8.68 | 7.62 | 7.49 | 7.60 | 6.52 | – | – | – | –
19 | CC(C)CN(C[C@@H](O)[C@H](Cc1ccccc1)NC(=O)O[C@H]1CO[C@H]2OCC[C@H]21)S(=O)(=O)c1ccc2c(c1)C(=CNCCc1ccccc1)C(=O)N2 (mixture of isomers) | > 10.00 | 9.77 | > 9.52 | 8.89 | 7.66 | 7.21 | 7.55 | 6.96 | – | – | – | –
20 | CC(C)CN(C[C@@H](O)[C@H](Cc1ccccc1)NC(=O)O[C@H]1CO[C@H]2OCC[C@H]21)S(=O)(=O)c1ccc2c(c1)C(=CNCc1nc3ccccc3[nH]1)C(=O)N2 (mixture of isomers) | > 10.00 | – | > 9.52 | > 9.00 | < 6.40 | – | – | – | – | – | – | –
21 | CC(C)CN(C[C@@H](O)[C@H](Cc1ccccc1)NC(=O)O[C@H]1CO[C@H]2OCC[C@H]21)S(=O)(=O)c1ccc2c(c1)C(=CNC(C)(C)C)C(=O)N2 (mixture of isomers) | > 10.00 | 9.46 | 9.14 | 7.85 | 8.05 | 7.46 | 7.60 | 6.70 | – | – | – | –
